Experimental data published in article PMC5767168 (The Biochemical journal, 2011).

What was measured:
[1] = system: rat primary hippocampal neurons; experiment: Dendritic spine morphology, DiI staining; type: cell-based; details: for induction of dendritic varicosities: 3 μM peptide, 72 h
[2] = Electron microscopy of fibril formation in DMEM; type: physicochemical; details: 10 μM peptide, 37°C
Summary of the method: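 Peptide was dissolved in 60 mM NaOH, diluted into cell culture medium and sonicated 1 min. It was then incubated at 10 μM in DMEM without serum or cells at 37°C. Morphology was examined by electron microscopy periodically over several days, including 24 and 48 h.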

[3] = CD spectroscopy of conformational transition in phosphate buffer; type: physicochemical; details: 10 μM peptide, 10 mM sodium phosphate pH 7.4, 25°C; for appearance of the solution at 48–72 h of incubation: agitation; for kinetics of conformational transition by CD, in words: agitation 200 rev./min
Summary of the method: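 HFIP-treated peptide films were dissolved in 60 mM NaOH, diluted with water, sonicated 1 min, then diluted with 20 mM sodium phosphate (pH 7.4) to 10 μM. Samples were incubated at 25°C with orbital agitation at 200 rev./min. CD spectra (190–260 nm, 1-mm path) were taken every 2 h for 12 h, then at 24, 48 and 72 h, and background-subtracted. Three independent experiments were run.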

[4] = Electron microscopy of fibril formation in phosphate buffer; type: physicochemical; details: sodium phosphate pH 7.4, 25°C, 96 h
Summary of the method: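 HFIP-treated peptide was dissolved in 60 mM NaOH, sonicated and diluted in sodium phosphate (pH 7.4). It was incubated at 25°C with orbital agitation at 200 rev./min. Aliquots were applied to glow-discharged carbon-coated Formvar grids for 20 min, fixed in 2.5% glutaraldehyde for 4 min, stained with 1% uranyl acetate for 3 min, air-dried and imaged by TEM. Three independent experiments were run.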

[5] = CD spectroscopy of conformational transition in DMEM; type: physicochemical; details: 10 μM peptide, 37°C
Summary of the method: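 Peptide was dissolved in 60 mM NaOH, diluted into cell culture medium and sonicated 1 min. It was then incubated at 10 μM in DMEM without serum or cells at 37°C. Conformation was followed by CD periodically over several days.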

Row | Substance | induction of dendritic varicosities [1] | time by which the fibrillation process appeared complete (electron microscopy) [2] | appearance of the solution at 48–72 h of incubation [3] | kinetics of conformational transition by CD, in words [3] | further results
1 | Aβ42: Aβ (amyloid β-protein) comprising 42 amino acids, wild-type | abundant varicosities | ≤ 24 h | – | – | effect at 10 μM in the dendritic spine assay ([1]; 10 μM peptide, initial experiments): overt cell death
2 | [Met(O2)^35]Aβ40 [Aβ40-sulfone] | – | – | free of particulate material or precipitates | – | –
3 | [Met(O2)^35]Aβ42 [Aβ42-sulfone] | abundant varicosities | ≤ 24 h | – | behaved similarly to WT Aβ42 | –
4 | [Met(O)^35]-Aβ42 [Aβ42-sulfoxide] | little induction of varicosities | – | – | did not change during the first 24 h | –
5 | [Met(O)^35]Aβ40 [Aβ40-sulfoxide] | – | – | free of particulate material or precipitates | – | abundance of fibrils by electron microscopy [4]: scarce relative to those of WT Aβ40 or Aβ40-sulfone; kinetics of conformational transition by CD in medium, in words [5]: somewhat slower
